Results on one compound are retold here after ChEMBL document CHEMBL1128411, “Conformationally defined 6-s-trans-retinoic acid analogs. 2. Selective agonists for nuclear receptor binding and transcriptional activity” (J Med Chem, 1995).

The pIC50 is the IC50 on a negative log10 scale, so that one unit is a factor of ten. Read a low pIC50 as a high IC50. For orientation: pKd means the Kd on a negative log10 scale, so that one unit is a factor of ten. A higher pKd goes with a low Kd.

In assay [1] the target is T1, Retinoic acid receptor gamma (Mus musculus, UniProt P18911).
T1 sequence (P18911 whole entry): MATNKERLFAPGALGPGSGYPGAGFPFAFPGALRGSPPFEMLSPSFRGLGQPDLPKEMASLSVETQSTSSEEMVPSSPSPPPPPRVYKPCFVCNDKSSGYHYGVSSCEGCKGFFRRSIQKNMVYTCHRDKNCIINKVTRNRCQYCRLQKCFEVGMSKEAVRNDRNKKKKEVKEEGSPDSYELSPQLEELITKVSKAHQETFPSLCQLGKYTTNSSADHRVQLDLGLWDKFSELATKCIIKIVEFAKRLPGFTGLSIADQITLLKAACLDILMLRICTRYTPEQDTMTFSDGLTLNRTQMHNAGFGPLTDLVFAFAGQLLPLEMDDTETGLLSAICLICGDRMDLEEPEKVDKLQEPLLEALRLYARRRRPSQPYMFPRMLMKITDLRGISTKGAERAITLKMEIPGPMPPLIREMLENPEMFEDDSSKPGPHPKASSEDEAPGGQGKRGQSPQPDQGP
The assay is described as follows: Inhibition of binding to murine Retinoic acid receptor RAR gamma. In a few lines: (§1)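 Nucleosol fractions from COS-1 cells transfected with mouse RARα, β or γ cDNA in pSG5 were incubated with 5 nM [3H]-(all-E)-RA at 4 °C for 4 h. Competitor in ethanol was added at nine concentrations (0–10 μM) in duplicate. Bound label was separated on PD-10 desalting columns and counted by scintillation. IC50 came from a fit of percent specific binding.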

Assay [2] addresses T2, Cellular retinoic acid-binding protein 2 (Mus musculus, UniProt P22935).
T2 sequence (P22935 whole entry): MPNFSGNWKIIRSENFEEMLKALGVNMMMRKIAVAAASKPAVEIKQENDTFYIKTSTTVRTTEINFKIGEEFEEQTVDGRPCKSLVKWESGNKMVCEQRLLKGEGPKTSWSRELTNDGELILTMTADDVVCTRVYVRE
The assay is described as follows: Binding affinity for mouse Cytoplasmic retinoic acid binding protein type 2. Summed up:
(§2)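 Equilibrium fluorometric titration at 25 °C of recombinant E. coli-expressed apo-proteins (mCRABP-I, mCRABP-II, or hRXRα DEF ligand-binding domain). Ligands came from ethanol stocks, with concentrations set by UV/vis in hexane. Tryptophan fluorescence quenching was read and corrected for inner filter effects. A survey was run at 10^-6 M protein to check stoichiometry.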

Assay [3] addresses Cellular retinoic acid-binding protein 1 (Mus musculus, UniProt P62965). The assay is described as follows: Binding affinity for mouse Cytoplasmic retinoic acid binding protein type 1. In a few lines: as §2
For assay [4], the target named is T3, Retinoic acid receptor beta (Mus musculus, UniProt P22605).
T3 sequence (P22605 whole entry): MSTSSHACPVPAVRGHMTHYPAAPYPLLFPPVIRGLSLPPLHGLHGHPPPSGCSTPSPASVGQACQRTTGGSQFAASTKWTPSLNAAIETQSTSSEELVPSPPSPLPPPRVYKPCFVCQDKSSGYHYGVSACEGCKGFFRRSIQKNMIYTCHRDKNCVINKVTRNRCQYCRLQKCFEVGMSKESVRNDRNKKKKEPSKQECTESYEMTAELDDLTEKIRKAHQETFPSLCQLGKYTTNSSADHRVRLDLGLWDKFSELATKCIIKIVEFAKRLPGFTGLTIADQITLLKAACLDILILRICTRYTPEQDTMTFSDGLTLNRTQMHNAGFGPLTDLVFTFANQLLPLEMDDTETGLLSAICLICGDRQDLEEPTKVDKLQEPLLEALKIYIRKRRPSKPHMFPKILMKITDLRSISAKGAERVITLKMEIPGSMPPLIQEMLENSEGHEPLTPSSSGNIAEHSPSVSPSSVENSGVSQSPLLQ
Kind of assay: Inhibition of murine Retinoic acid receptor RAR beta. Summed up: as §1

For assay [5], the target named is T4, Retinoic acid receptor RXR-alpha (Homo sapiens, UniProt P19793).
T4 sequence (P19793 whole entry): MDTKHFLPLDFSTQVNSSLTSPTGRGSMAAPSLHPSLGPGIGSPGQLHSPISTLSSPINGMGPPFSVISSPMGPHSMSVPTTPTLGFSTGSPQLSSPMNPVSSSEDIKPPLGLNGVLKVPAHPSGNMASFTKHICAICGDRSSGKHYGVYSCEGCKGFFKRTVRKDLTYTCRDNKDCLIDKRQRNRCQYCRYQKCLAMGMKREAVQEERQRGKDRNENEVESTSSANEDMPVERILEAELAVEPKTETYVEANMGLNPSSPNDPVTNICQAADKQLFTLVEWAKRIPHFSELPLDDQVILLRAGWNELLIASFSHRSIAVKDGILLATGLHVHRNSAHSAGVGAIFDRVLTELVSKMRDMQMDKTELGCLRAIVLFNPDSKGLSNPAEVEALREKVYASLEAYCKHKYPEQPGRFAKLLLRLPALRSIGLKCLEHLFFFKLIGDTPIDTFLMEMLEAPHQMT
Kind of assay: Binding affinity for human Retinoid X receptor RXR alpha. In a few lines: as §2

Assay [6] has as its target T5, Retinoic acid receptor RXR-alpha (Mus musculus, UniProt P28700).
T5 sequence (P28700 whole entry): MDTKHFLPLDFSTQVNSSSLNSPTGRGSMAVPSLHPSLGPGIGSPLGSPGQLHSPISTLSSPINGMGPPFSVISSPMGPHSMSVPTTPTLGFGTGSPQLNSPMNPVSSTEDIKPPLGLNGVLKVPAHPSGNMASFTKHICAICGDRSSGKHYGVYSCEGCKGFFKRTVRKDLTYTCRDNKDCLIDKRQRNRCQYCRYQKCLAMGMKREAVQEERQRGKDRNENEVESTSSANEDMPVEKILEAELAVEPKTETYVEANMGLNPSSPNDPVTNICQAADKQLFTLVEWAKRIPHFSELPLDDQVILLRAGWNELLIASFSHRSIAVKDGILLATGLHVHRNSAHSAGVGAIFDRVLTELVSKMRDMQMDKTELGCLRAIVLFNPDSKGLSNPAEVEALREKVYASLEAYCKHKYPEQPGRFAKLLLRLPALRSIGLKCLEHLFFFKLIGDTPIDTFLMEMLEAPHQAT
Kind of assay: Inhibition of binding to murine Retinoid X receptor RXR alpha.

pIC50, pKd: −log10 of the molar value.

Cellular retinoic acid-binding protein 1, sequence (P62965 whole entry): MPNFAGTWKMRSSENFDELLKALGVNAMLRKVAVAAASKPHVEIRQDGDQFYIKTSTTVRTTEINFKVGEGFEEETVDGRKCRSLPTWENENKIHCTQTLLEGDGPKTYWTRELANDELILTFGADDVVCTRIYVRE

As to `CCC1=C(C(C)C)/C(=C/C(C)=C/C=C/C(C)=C/C(=O)O)CCC1`, the figures for the negative logarithm of the IC50 (pIC50) in assay [1], in assay [4] and in assay [6] were 8.00, 8.22 and < 6.00, respectively. The pKd in assay [2] is 8.85; in assay [3] it was 9.52; in assay [5], < 6.70.
